Test results published in PubChem BioAssay.
The source made the active and inactive calls.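 The calls were made as follows, unless noted: active = viability at or below 30% in both replicate assays; inconclusive = viability at or below 30% in just one of the two assays; inactive = the rest.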

What was measured:
[1] = Her2 expression decrease, cell viability multiplex – SKBR3 breast tumor cells, AlphaScreen, ATP viability, primary screen (AID 461;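 active = Her2 level under about 52% in both replicate screens, with viability over 70% of control, limit read from the data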;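 as to Her2 level: lower value means less Her2 protein in the cells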;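 as to viability: percent of carrier control wells set as 100% viability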); details: SKBR3 Her2 protein level, 18-24 h, measured here: SKBR3 viability, ATP luminescence, at 10 µM
[2] = molecular target: Receptor tyrosine-protein kinase erbB-2 (Homo sapiens) (UniProt P04626); assay: as above; details: 18-24 h, at 10 µM, stronger effect = lower value
[3] = reduced viability of SK-BR-3 breast cancer cells – cell-based, 24 h, human, pilot screen (AID 572;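 active = viability at or below 10% of carrier control in both of two separate runs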;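 also: compound exposure lasted between 18 and 24 h rather than exactly 24 h; 100% = carrier-treated control wells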); details: SK-BR-3 viability, CellTiter-Glo luminescence, at 10 µM, stronger effect = lower value
[4] = HUVEC growth inhibition – cell-based, human, primary screen (AID 575); details: HUVEC proliferation, CellTiter-Glo luminescence, 72 h; at 10 µM; stronger effect = lower value;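 also: 100% = median of untreated cell wells with 0.1% DMSO on each plate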
How it was run: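 system = HUVEC primary cells | amount = 1250 cells/well | buffer or medium = supplemented EBM, 2% fetal bovine serum | dosing = single-point 10 µM, DMSO 0.1% final | times = 72 h compound incubation | detection = CTG luminescence | read-out = % viability relative to median vehicle-well signal on each plate | control set = vehicle and MePR control wells | format = collagen-coated 384-well format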

[5] = H69AR cell proliferation blockers – human, duplicate replicates, primary screen (AID 580;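 active = viability at or under a set limit in both replicates, limit being median viability minus 3 SD, cut at about 48% in these data, passing the limit was not always enough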;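 also: 100% = mean luminescence of untreated wells and 0% = no signal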); details: H69AR lung tumor cells viability, ATP luminescence, 72 h; at 10 µM; stronger effect = lower value
[6] = MRP1 drug-resistance reversers in H69AR cells – cell-based, doxorubicin co-treatment, pilot screen (AID 601;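 active = viability loss from added drug above about 55%, and viability with drug at most 40%, in both replicates, limit read from the data, passing the limit was not always enough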); details: CellTiter-Glo, 72 h, at 10 µM; for differential viability (reversal): stronger effect = higher value
[7] = yeast transport mutant growth inhibition pilot in 384-well plates, post-Golgi transport modulator project (AID 636; in the data active = inhibition above about 31%); details: absorbance 615 nm, about 18 h, stronger effect = higher value
[8] = growth suppression of yeast trafficking mutant, preliminary HTS, modulators of trafficking downstream of Golgi apparatus project, 1536-format plate, OD 615 nm (AID 637; in the data active = inhibition above about 30%); details: yeast transport mutant growth, absorbance 615 nm, 18 h; stronger effect = higher value
[9] = H69AR cells + 2 uM doxorubicin, measured here: viability with 2 uM doxorubicin, stronger effect = lower value
[10] = H69AR cells, compound alone cytotoxicity

Receptor tyrosine-protein kinase erbB-2 (Homo sapiens), sequence (P04626 whole entry, looked up): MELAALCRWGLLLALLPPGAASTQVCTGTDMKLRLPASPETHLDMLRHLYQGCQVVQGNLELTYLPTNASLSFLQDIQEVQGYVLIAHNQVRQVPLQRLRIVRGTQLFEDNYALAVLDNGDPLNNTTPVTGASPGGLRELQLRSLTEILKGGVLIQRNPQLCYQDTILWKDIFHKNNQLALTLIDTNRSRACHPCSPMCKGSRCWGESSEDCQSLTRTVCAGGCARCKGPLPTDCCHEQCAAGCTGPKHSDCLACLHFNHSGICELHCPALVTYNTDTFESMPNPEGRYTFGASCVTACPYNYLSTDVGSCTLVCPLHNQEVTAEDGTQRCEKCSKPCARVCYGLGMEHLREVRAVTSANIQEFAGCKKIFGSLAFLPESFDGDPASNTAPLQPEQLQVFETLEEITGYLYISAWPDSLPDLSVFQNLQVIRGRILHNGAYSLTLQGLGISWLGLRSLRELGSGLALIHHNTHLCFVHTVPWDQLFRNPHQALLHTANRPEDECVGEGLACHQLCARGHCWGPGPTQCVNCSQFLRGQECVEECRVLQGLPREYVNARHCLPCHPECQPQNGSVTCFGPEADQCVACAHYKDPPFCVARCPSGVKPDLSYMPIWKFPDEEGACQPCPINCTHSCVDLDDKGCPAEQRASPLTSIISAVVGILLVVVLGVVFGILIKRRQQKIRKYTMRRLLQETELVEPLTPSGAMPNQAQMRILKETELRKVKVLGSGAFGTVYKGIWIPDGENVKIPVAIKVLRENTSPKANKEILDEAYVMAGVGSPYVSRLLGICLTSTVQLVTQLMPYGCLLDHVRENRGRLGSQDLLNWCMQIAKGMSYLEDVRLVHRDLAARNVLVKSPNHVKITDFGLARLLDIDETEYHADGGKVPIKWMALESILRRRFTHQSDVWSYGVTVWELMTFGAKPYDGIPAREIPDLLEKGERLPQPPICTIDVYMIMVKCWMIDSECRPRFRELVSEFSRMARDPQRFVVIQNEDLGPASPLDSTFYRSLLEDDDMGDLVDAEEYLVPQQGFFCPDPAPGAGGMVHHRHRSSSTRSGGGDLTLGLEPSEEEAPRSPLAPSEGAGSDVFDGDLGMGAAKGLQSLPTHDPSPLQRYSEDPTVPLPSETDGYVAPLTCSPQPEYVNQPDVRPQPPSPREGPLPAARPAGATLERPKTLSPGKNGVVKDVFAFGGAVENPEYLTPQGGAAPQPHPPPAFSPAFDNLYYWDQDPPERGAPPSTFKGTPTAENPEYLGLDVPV

SMILES | viability [1] [%] | Her2 level [2] | viability [3] | viability [4] | viability [5] | differential viability (reversal) ([6]; H69AR cells + 2 uM doxorubicin) | viability [6, 9] [%] | viability [6, 10] [%] | inhibition [7] | inhibition [8]
COCCn1c(SCc2csc(-c3ccccc3)n2)nc2ccccc21 | 94 | 98.5% (inactive) | 94% (inactive) | 71.5% (inactive) | 88.5% (inactive) | -2.99% (inactive) | 91.5 | 88.5 | 1.3% (inactive) | -8.03% (inactive)
CCOC(=O)CNC(=O)C(Cc1ccccc1)NS(=O)(=O)c1ccc2c(c1)CCC(=O)N2 (stereo not given) | 101 | 114% (inactive) | 101% (inactive) | 92.8% (inactive) | 90.7% (inactive) | -0.925% (inactive) | 91.7 | 90.7 | 1.84% (inactive) | -5.64% (inactive)
CC(=O)c1cccc(-n2nnnc2SCC(=O)N2CCCC2)c1 | 93.5 | 88% (inactive) | 93.5% (inactive) | 83.1% (inactive) | 87.9% (inactive) | -2.82% (inactive) | 90.7 | 87.9 | -3.55% (inactive) | -7.5% (inactive)
CN(C=O)CP(=O)(O)CCN1CCCC1=O | 126 | 121% (inactive) | 126% (inactive) | 104% (inactive) | 99.4% (inactive) | 7.19% (inactive) | 92.2 | 99.4 | -4.47% (inactive) | 0.66% (inactive)
CCCCN(C)C(=O)CS(=O)(=O)Cc1nc(-c2cccc(OC)c2)oc1C | 94 | 114% (inactive) | 94% (inactive) | 94.8% (inactive) | 99.9% (inactive) | 15.6% (inactive) | 84.2 | 99.9 | -4.4% (inactive) | 3.11% (inactive)
Cc1cc(Cl)ccc1OCCCC(=O)N1CCOCC1 | 90 | 92.5% (inactive) | 90% (inactive) | 99.5% (inactive) | 87.7% (inactive) | 0.08% (inactive) | 87.6 | 87.7 | -5.39% (inactive) | 11.2% (inactive)
CCCC1(C(=O)OCC)NC(c2ccc(N(C)C)cc2)C2C(=O)N(c3ccc(F)cc3)C(=O)C21 (stereo not given) | 90 | 97% (inactive) | 90% (inactive) | 104% (inactive) | 112% (inactive) | 13.8% (inactive) | 98.2 | 112 | 0% (inactive) | -2.67% (inactive)
CC1CCN(CC(O)COC2CCC(C(C)(C)C)CC2)CC1 (stereo not given) | 82 | 76% (inactive) | 82% (inactive) | 73.8% (inactive) | 74.5% (inactive) | 3.15% (inactive) | 71.4 | 74.5 | 97.8% (active) | 84.4% (active)
Nn1c(SCC(=O)NC2CCCCC2)nnc1C1CC1 | 102 | 111% (inactive) | 102% (inactive) | 98.4% (inactive) | 103% (inactive) | 0.415% (inactive) | 103 | 103 | -0.52% (inactive) | 10.8% (inactive)
COc1ccccc1-c1nc2n(n1)C(c1cccs1)C(C(=O)Nc1cccnc1)=C(C)N2 (stereo not given) | 83.5 | 95.5% (inactive) | 83.5% (inactive) | 97.9% (inactive) | 87.1% (inactive) | 0.115% (inactive) | 87 | 87.1 | -2.43% (inactive) | -4.92% (inactive)
Cc1cc(Nc2ccccc2)n(CCC#N)n1 | 83.5 | 84.5% (inactive) | 83.5% (inactive) | 105% (inactive) | 102% (inactive) | 9.18% (inactive) | 92.9 | 102 | -5.73% (inactive) | 7.7% (inactive)
CC(=O)Nc1sc2c(c1CN1CCN(c3ccccn3)CC1)CCCC2 | 66 | 85.5% (inactive) | 66% (inactive) | 96% (inactive) | 95.4% (inactive) | 12% (inactive) | 83.3 | 95.4 | -2.53% (inactive) | -10.5% (inactive)
CCOC(=O)c1c(C)oc2ccc(O)c(CN3CCCCC3)c12 | 87.5 | 79.5% (inactive) | 87.5% (inactive) | 90.2% (inactive) | 86.9% (inactive) | -3.83% (inactive) | 90.7 | 86.9 | -1.84% (inactive) | 2.22% (inactive)
O=C(NCc1cccnc1)c1cn(CCc2ccccc2)nn1 | 99.5 | 93% (inactive) | 99.5% (inactive) | 130% (inactive) | 109% (inactive) | 20.4% (inactive) | 89 | 109 | -5.27% (inactive) | 4.33% (inactive)
O=C(O)CCCC(=O)NCCc1ccncc1 | 98 | 89% (inactive) | 98% (inactive) | 97% (inactive) | 107% (inactive) | 7.97% (inactive) | 98.5 | 107 | -1.84% (inactive) | -1.27% (inactive)
O=S(=O)(c1cccs1)N1CCN(C/C=C/c2ccccc2)CC1 | 101 | 91.5% (inactive) | 101% (inactive) | 83.3% (inactive) | 82.9% (inactive) | 1.57% (inactive) | 81.4 | 82.9 | -3.73% (inactive) | 2.1% (inactive)
O=C(C1CCCN(S(=O)(=O)c2ccc(Br)s2)C1)N1CCCCCC1 (stereo not given) | 83.5 | 95% (inactive) | 83.5% (inactive) | 98.4% (inactive) | 98.1% (inactive) | 9.84% (inactive) | 88.2 | 98.1 | -3.16% (inactive) | -3.5% (inactive)
COc1ccc2c(c1)cc(C(=O)O)n2C | 92.5 | 73% (inactive) | 92.5% (inactive) | 102% (inactive) | 98.7% (inactive) | 8.84% (inactive) | 89.9 | 98.7 | -5.39% (inactive) | -5.67% (inactive)
Cc1ccc(O)c(C(CC(=O)N2CCCC2)c2ccccc2)c1 (stereo not given) | 89 | 101% (inactive) | 89% (inactive) | 92.4% (inactive) | 94.8% (inactive) | 12.3% (inactive) | 82.5 | 94.8 | -0.38% (inactive) | -6.83% (inactive)
Cc1cc(C)cc(OCCCC(=O)O)c1 | 114 | 97% (inactive) | 114% (inactive) | 67.9% (inactive) | 95.3% (inactive) | 3.5% (inactive) | 91.8 | 95.3 | -5.6% (inactive) | -0.16% (inactive)
CCOc1ccccc1NC(=O)NC1CCN(CC(=O)Nc2ccc3c(c2)OCCO3)CC1 | 119 | 97% (inactive) | 119% (inactive) | 73.9% (inactive) | 86.8% (inactive) | -7.47% (inactive) | 94.3 | 86.8 | -0.39% (inactive) | 7.54% (inactive)
Cc1cc(=O)oc2cc(OCC(=O)OCc3nnc(-c4ccccc4)o3)ccc12 | 106 | 92.5% (inactive) | 106% (inactive) | 84.1% (inactive) | 94.9% (inactive) | 3.04% (inactive) | 91.9 | 94.9 | -6.18% (inactive) | -0.16% (inactive)
Cc1ccccc1-n1c(=O)c2ccccc2n2nnnc12 | 80 | 112% (inactive) | 80% (inactive) | 101% (inactive) | 93% (inactive) | -1.09% (inactive) | 94.1 | 93 | 0% (inactive) | -15.6% (inactive)
COc1ccc(C2=Nn3c(nnc3-c3ccccc3)SC2)cc1OC | 124 | 101% (inactive) | 124% (inactive) | 78.1% (inactive) | 81.7% (inactive) | 2.4% (inactive) | 79.3 | 81.7 | -4.47% (inactive) | 5.65% (inactive)
COCCNC(=O)C1CCCN(c2ncccn2)C1 (stereo not given) | 93 | 79% (inactive) | 93% (inactive) | 98.8% (inactive) | 89.8% (inactive) | -8.68% (inactive) | 98.5 | 89.8 | -7.81% (inactive) | 1.27% (inactive)
COc1ccccc1C(=O)N1CCN=C1SCc1cccnc1 | 102 | 103% (inactive) | 102% (inactive) | 97.5% (inactive) | 96.8% (inactive) | 11.6% (inactive) | 85.3 | 96.8 | -3.65% (inactive) | -2.06% (inactive)
CCCCNc1cc(C)oc(=O)c1C(C)=O | 94.5 | 107% (inactive) | 94.5% (inactive) | 105% (inactive) | 97.9% (inactive) | 7% (inactive) | 90.9 | 97.9 | -4.86% (inactive) | 3.28% (inactive)
c1ccc(SCc2nc3ccccc3[nH]2)nc1 | 99.5 | 107% (inactive) | 99.5% (inactive) | 103% (inactive) | 90.6% (inactive) | -6.88% (inactive) | 97.5 | 90.6 | -5.87% (inactive) | 22.3% (inactive)
c1ccc2ncc(-n3cnnn3)cc2c1 | 99.5 | 105% (inactive) | 99.5% (inactive) | 83.2% (inactive) | 94% (inactive) | 6.05% (inactive) | 87.9 | 94 | -3.24% (inactive) | 5.74% (inactive)
